Measured values taken from ChEMBL document CHEMBL3734675, “Synthesis, antimycobacterial and antibacterial activity of fluoroquinolone derivatives containing an 3-alkoxyimino-4-(cyclopropylanimo)methylpyrrolidine moiety” (2015).
Converted amounts (≈) assume the structure as drawn.

Experiments:
Assay type in all cases: functional
[1] = test system: Escherichia coli; assay: Antibacterial activity against Escherichia coli ATCC 25922 after 18 to 24 hrs by two-fold serial dilution method
Method in brief: (§1)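 Twofold serial dilution in agar media against Gram-positive and Gram-negative strains. Plates incubated at 35 °C for 18–24 h. MIC read as the lowest compound concentration giving complete inhibition of bacterial growth.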

[2] = test system: Escherichia coli; assay: Antibacterial activity against extended-spectrum beta-lactamase producing Escherichia coli 14-1 after 18 to 24 hrs by two-fold serial dilution method; method in brief: as §1
[3] = test system: Escherichia coli; assay: Antibacterial activity against extended-spectrum beta-lactamase producing Escherichia coli 14-2 after 18 to 24 hrs by two-fold serial dilution method; method in brief: as §1
[4] = test system: Escherichia coli; assay: Antibacterial activity against Escherichia coli 14-1 after 18 to 24 hrs by two-fold serial dilution method; method in brief: as §1
[5] = test system: Escherichia coli; assay: Antibacterial activity against Escherichia coli 14-2 after 18 to 24 hrs by two-fold serial dilution method; method in brief: as §1
[6] = test system: Klebsiella pneumoniae; assay: Antibacterial activity against extended-spectrum beta-lactamase producing Klebsiella pneumoniae 14-17 after 18 to 24 hrs by two-fold serial dilution method; method in brief: as §1
[7] = test system: Klebsiella pneumoniae; assay: Antibacterial activity against extended-spectrum beta-lactamase producing Klebsiella pneumoniae 14-18 after 18 to 24 hrs by two-fold serial dilution method; method in brief: as §1
[8] = test system: Klebsiella pneumoniae; assay: Antibacterial activity against extended-spectrum beta-lactamase producing Klebsiella pneumoniae 14-19 after 18 to 24 hrs by two-fold serial dilution method; method in brief: as §1
[9] = test system: Klebsiella pneumoniae; assay: Antibacterial activity against Klebsiella pneumoniae 14-1 after 18 to 24 hrs by two-fold serial dilution method; method in brief: as §1
[10] = test system: Klebsiella pneumoniae; assay: Antibacterial activity against Klebsiella pneumoniae 14-2 after 18 to 24 hrs by two-fold serial dilution method; method in brief: as §1
[11] = test system: Klebsiella pneumoniae; assay: Antibacterial activity against Klebsiella pneumoniae 14-3 after 18 to 24 hrs by two-fold serial dilution method; method in brief: as §1
[12] = test system: Klebsiella pneumoniae; assay: Antibacterial activity against Klebsiella pneumoniae 14-4 after 18 to 24 hrs by two-fold serial dilution method; method in brief: as §1
[13] = test system: Pseudomonas aeruginosa; assay: Antibacterial activity against Pseudomonas aeruginosa ATCC 27853 after 18 to 24 hrs by two-fold serial dilution method; method in brief: as §1
[14] = test system: Pseudomonas aeruginosa; assay: Antibacterial activity against Pseudomonas aeruginosa 14-9 after 18 to 24 hrs by two-fold serial dilution method; method in brief: as §1
[15] = test system: Pseudomonas aeruginosa; assay: Antibacterial activity against Pseudomonas aeruginosa 14-14 after 18 to 24 hrs by two-fold serial dilution method; method in brief: as §1
[16] = test system: Pseudomonas aeruginosa; assay: Antibacterial activity against Pseudomonas aeruginosa 14-15 after 18 to 24 hrs by two-fold serial dilution method; method in brief: as §1
[17] = test system: Pseudomonas aeruginosa; assay: Antibacterial activity against Pseudomonas aeruginosa 14-16 after 18 to 24 hrs by two-fold serial dilution method; method in brief: as §1
[18] = test system: Staphylococcus aureus; assay: Antibacterial activity against Staphylococcus aureus CMCC 26003 after 18 to 24 hrs by two-fold serial dilution method; method in brief: as §1
[19] = test system: Staphylococcus aureus; assay: Antibacterial activity against methicillin-sensitive Staphylococcus aureus 14-1 after 18 to 24 hrs by two-fold serial dilution method; method in brief: as §1
[20] = test system: Staphylococcus aureus; assay: Antibacterial activity against methicillin-sensitive Staphylococcus aureus 14-3 after 18 to 24 hrs by two-fold serial dilution method; method in brief: as §1
[21] = test system: Staphylococcus aureus; assay: Antibacterial activity against methicillin-sensitive Staphylococcus aureus 14-4 after 18 to 24 hrs by two-fold serial dilution method; method in brief: as §1
[22] = test system: Staphylococcus aureus; assay: Antibacterial activity against methicillin-resistant Staphylococcus aureus 14-4 after 18 to 24 hrs by two-fold serial dilution method
Method in brief: (§2)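 Agar media, standard twofold serial dilution. MIC is the lowest concentration giving complete inhibition of bacterial growth after incubation at 35 °C for 18–24 h. Ciprofloxacin and levofloxacin were run as comparators.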

[23] = test system: Staphylococcus aureus; assay: Antibacterial activity against methicillin-resistant Staphylococcus aureus 14-5 after 18 to 24 hrs by two-fold serial dilution method; method in brief: as §2
[24] = test system: Staphylococcus epidermidis; assay: Antibacterial activity against methicillin-sensitive Staphylococcus epidermidis 14-2 after 18 to 24 hrs by two-fold serial dilution method; method in brief: as §1
[25] = test system: Staphylococcus epidermidis; assay: Antibacterial activity against methicillin-resistant Staphylococcus epidermidis 14-21 after 18 to 24 hrs by two-fold serial dilution method; method in brief: as §2
[26] = test system: Staphylococcus epidermidis; assay: Antibacterial activity against methicillin-resistant Staphylococcus epidermidis 14-22 after 18 to 24 hrs by two-fold serial dilution method; method in brief: as §2
[27] = test system: Staphylococcus epidermidis; assay: Antibacterial activity against methicillin-resistant Staphylococcus epidermidis 14-37 after 18 to 24 hrs by two-fold serial dilution method; method in brief: as §2
[28] = test system: Staphylococcus epidermidis; assay: Antibacterial activity against methicillin-resistant Staphylococcus epidermidis 14-39 after 18 to 24 hrs by two-fold serial dilution method; method in brief: as §2
[29] = test system: Streptococcus pneumoniae; assay: Antibacterial activity against methicillin-resistant Streptococcus pneumoniae ATCC 19615 after 18 to 24 hrs by two-fold serial dilution method; method in brief: as §2
[30] = test system: Enterococcus faecium; assay: Antibacterial activity against Enterococcus faecium 14-2 after 18 to 24 hrs by two-fold serial dilution method; method in brief: as §1
[31] = test system: Enterococcus faecium; assay: Antibacterial activity against Enterococcus faecium 14-5 after 18 to 24 hrs by two-fold serial dilution method; method in brief: as §1
[32] = test system: Enterococcus faecium; assay: Antibacterial activity against Enterococcus faecium 14-6 after 18 to 24 hrs by two-fold serial dilution method; method in brief: as §1
[33] = test system: Enterococcus faecalis; assay: Antibacterial activity against Enterococcus faecalis 14-1 after 18 to 24 hrs by two-fold serial dilution method; method in brief: as §1
[34] = test system: Enterococcus faecalis; assay: Antibacterial activity against Enterococcus faecalis 14-2 after 18 to 24 hrs by two-fold serial dilution method; method in brief: as §1

| Structure (SMILES) | MIC [1] [µg/mL] | MIC [2] [µg/mL] | MIC [3] [µg/mL] | MIC [4] [µg/mL] | MIC [5] [µg/mL] | MIC [6] [µg/mL] | MIC [7] [µg/mL] | MIC [8] [µg/mL] | MIC [9] [µg/mL] | MIC [10] [µg/mL] | MIC [11] [µg/mL] | MIC [12] [µg/mL] | MIC [13] [µg/mL] | MIC [14] [µg/mL] | MIC [15] [µg/mL] | MIC [16] [µg/mL] | MIC [17] [µg/mL] | MIC [18] [µg/mL] | MIC [19] [µg/mL] | MIC [20] [µg/mL] | also measured |
| --- | --- | --- | --- | --- | --- | --- | --- | --- | --- | --- | --- | --- | --- | --- | --- | --- | --- | --- | --- | --- | --- |
| CC1(CNC2CC2)CN(c2nc3c(cc2F)c(=O)c(C(=O)O)cn3[C@@H]2C[C@@H]2F)C/C1=N/OCc1ccccc1 (some centres not stated) | 4 (≈ 7.44 µM) | 32 (≈ 59.5 µM) | > 64 | > 64 | > 64 | 64 (≈ 119 µM) | 64 (≈ 119 µM) | > 64 | 64 (≈ 119 µM) | 64 (≈ 119 µM) | 64 (≈ 119 µM) | > 64 | 64 (≈ 119 µM) | 32 (≈ 59.5 µM) | 64 (≈ 119 µM) | 64 (≈ 119 µM) | 64 (≈ 119 µM) | 0.125 (≈ 0.233 µM) | 8 (≈ 14.9 µM) | 2 (≈ 3.72 µM) | MIC [21]: 8 µg/mL (≈ 14.9 µM); MIC [22]: 16 µg/mL (≈ 29.8 µM); MIC [23]: 16 µg/mL (≈ 29.8 µM); MIC [24]: 64 µg/mL (≈ 119 µM); MIC [25]: 16 µg/mL (≈ 29.8 µM); MIC [26]: 16 µg/mL (≈ 29.8 µM); MIC [27]: 16 µg/mL (≈ 29.8 µM); MIC [28]: 32 µg/mL (≈ 59.5 µM); MIC [29]: 1 µg/mL (≈ 1.86 µM); MIC [30]: 16 µg/mL (≈ 29.8 µM); MIC [31]: 32 µg/mL (≈ 59.5 µM); MIC [32]: 32 µg/mL (≈ 59.5 µM); MIC [33]: 64 µg/mL (≈ 119 µM); MIC [34]: 2 µg/mL (≈ 3.72 µM) |
| CO/N=C1/CN(c2c(F)cc3c(=O)c(C(=O)O)cn4c3c2OC[C@@H]4C)CC1CNC1CC1 (some centres not stated) | 0.5 (≈ 1.12 µM) | > 64 | > 64 | > 64 | > 64 | 4 (≈ 9 µM) | 4 (≈ 9 µM) | 8 (≈ 18 µM) | 32 (≈ 72 µM) | 32 (≈ 72 µM) | > 64 | > 64 | 64 (≈ 144 µM) | 64 (≈ 144 µM) | > 64 | > 64 | 64 (≈ 144 µM) | 4 (≈ 9 µM) | 64 (≈ 144 µM) | 16 (≈ 36 µM) | MIC [21]: 16 µg/mL (≈ 36 µM); MIC [22]: > 64 µg/mL; MIC [23]: 64 µg/mL (≈ 144 µM); MIC [24]: > 64 µg/mL; MIC [25]: > 64 µg/mL; MIC [26]: > 64 µg/mL; MIC [27]: 64 µg/mL (≈ 144 µM); MIC [28]: > 64 µg/mL; MIC [29]: 8 µg/mL (≈ 18 µM); MIC [30]: > 64 µg/mL; MIC [31]: 64 µg/mL (≈ 144 µM); MIC [32]: > 128 µg/mL; MIC [33]: > 64 µg/mL; MIC [34]: 16 µg/mL (≈ 36 µM) |
| CCO/N=C1/CN(c2nc3c(cc2F)c(=O)c(C(=O)O)cn3C2CC2)CC1CNC1CC1 (configuration not stated) | 2 (≈ 4.51 µM) | 8 (≈ 18 µM) | 128 (≈ 289 µM) | 128 (≈ 289 µM) | 128 (≈ 289 µM) | 8 (≈ 18 µM) | 8 (≈ 18 µM) | 8 (≈ 18 µM) | 32 (≈ 72.2 µM) | 32 (≈ 72.2 µM) | 128 (≈ 289 µM) | 128 (≈ 289 µM) | 8 (≈ 18 µM) | 8 (≈ 18 µM) | 32 (≈ 72.2 µM) | 32 (≈ 72.2 µM) | 16 (≈ 36.1 µM) | < 0.008 | 8 (≈ 18 µM) | 8 (≈ 18 µM) | MIC [21]: 8 µg/mL (≈ 18 µM); MIC [22]: 128 µg/mL (≈ 289 µM); MIC [23]: 8 µg/mL (≈ 18 µM); MIC [24]: 128 µg/mL (≈ 289 µM); MIC [25]: 16 µg/mL (≈ 36.1 µM); MIC [26]: 16 µg/mL (≈ 36.1 µM); MIC [27]: 32 µg/mL (≈ 72.2 µM); MIC [28]: 16 µg/mL (≈ 36.1 µM); MIC [29]: 2 µg/mL (≈ 4.51 µM); MIC [30]: 32 µg/mL (≈ 72.2 µM); MIC [31]: 16 µg/mL (≈ 36.1 µM); MIC [32]: 8 µg/mL (≈ 18 µM); MIC [33]: 64 µg/mL (≈ 144 µM); MIC [34]: 0.125 µg/mL (≈ 0.282 µM) |
